In ChEMBL document CHEMBL3351626, “Discovery, structure-activity relationship studies, and anti-nociceptive effects of 1-phenyl-3,6,6-trimethyl-1,5,6,7-tetrahydro-4H-indazol-4-one as novel opioid receptor agonists” (Bioorg Med Chem, 2014):
Each block holds one molecule with its values, some of them ahead of it. Activity calls are given as the source filed them. The rule behind the calls is not given here.

Legend:
Mu-type opioid receptor [1] = biological target: Mu-type opioid receptor (Rattus norvegicus, UniProt P33535); assay: Displacement of [3H]-naloxone from rat mu opioid receptor expressed in HEK cells after 60 mins; type: cell-based, HEK293
Sequence of Mu-type opioid receptor (Rattus norvegicus, UniProt P33535) (P33535 whole entry): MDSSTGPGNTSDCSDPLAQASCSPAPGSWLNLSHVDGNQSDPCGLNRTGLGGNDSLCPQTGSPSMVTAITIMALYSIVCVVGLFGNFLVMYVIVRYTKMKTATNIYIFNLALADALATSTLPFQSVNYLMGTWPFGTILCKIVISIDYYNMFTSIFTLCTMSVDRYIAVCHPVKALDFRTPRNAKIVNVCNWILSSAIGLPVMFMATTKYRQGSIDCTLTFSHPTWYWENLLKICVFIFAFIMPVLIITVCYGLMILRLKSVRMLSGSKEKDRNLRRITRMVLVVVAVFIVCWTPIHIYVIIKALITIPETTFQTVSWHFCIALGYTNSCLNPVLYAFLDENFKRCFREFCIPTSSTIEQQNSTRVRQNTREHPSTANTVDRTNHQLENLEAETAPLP

Mu-type opioid receptor [2] = biological target: T1, Mu-type opioid receptor (Homo sapiens, UniProt P35372); type: functional, cell-based, CHO-K1
T1 sequence (P35372 whole entry): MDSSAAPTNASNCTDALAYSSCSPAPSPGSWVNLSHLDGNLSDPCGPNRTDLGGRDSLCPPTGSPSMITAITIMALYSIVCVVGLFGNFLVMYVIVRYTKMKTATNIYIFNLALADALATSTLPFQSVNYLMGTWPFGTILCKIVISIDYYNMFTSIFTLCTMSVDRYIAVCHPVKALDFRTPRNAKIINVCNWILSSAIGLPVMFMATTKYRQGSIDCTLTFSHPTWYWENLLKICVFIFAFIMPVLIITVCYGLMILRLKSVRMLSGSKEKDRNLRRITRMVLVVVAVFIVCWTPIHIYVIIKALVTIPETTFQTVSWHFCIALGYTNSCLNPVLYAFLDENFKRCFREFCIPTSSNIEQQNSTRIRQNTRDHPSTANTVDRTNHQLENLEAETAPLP

Mu-type opioid receptor [3] = biological target: T1, Mu-type opioid receptor; assay: Agonist activity at human mu opioid receptor expressed in HEK293 cells assessed as inhibition of forskolin-induced cAMP production after 30 mins by HTRF assay; type: functional, cell-based
[4] = biological target: Kappa-type opioid receptor (Homo sapiens, UniProt P41145); assay: Agonist activity at human kappa opioid receptor expressed in HEK293 cells assessed as inhibition of forskolin-induced cAMP production after 30 mins by HTRF assay; type: functional, cell-based
Sequence of Kappa-type opioid receptor (P41145 whole entry): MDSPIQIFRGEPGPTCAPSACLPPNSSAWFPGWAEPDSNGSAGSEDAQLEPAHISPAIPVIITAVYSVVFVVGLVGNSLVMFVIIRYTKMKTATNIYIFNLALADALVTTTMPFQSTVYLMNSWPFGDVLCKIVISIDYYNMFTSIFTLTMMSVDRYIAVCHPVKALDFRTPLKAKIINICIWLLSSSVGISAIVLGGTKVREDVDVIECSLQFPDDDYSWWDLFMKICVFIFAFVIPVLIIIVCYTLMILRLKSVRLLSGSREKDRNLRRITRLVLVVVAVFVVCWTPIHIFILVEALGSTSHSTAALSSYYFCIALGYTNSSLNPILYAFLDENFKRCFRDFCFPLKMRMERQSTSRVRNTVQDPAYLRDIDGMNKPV
In short: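 HEK293 cells stably expressing the mu, delta or kappa opioid receptor, plus parental cells, at 2000 cells/well in DMEM. Compound in HBSS added with 1 µM forskolin and 100 µM IBMX for 30 min at room temperature. d2-cAMP and anti-cAMP antibody in lysis buffer then added. Read 2 h later: excitation 330 nm, emission 620 and 665 nm.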

[5] = biological target: Delta-type opioid receptor (Homo sapiens, UniProt P41143); assay: Agonist activity at human delta opioid receptor expressed in HEK293 cells assessed as inhibition of forskolin-induced cAMP production after 30 mins by HTRF assay; type: functional, cell-based
Sequence of Delta-type opioid receptor (P41143 whole entry): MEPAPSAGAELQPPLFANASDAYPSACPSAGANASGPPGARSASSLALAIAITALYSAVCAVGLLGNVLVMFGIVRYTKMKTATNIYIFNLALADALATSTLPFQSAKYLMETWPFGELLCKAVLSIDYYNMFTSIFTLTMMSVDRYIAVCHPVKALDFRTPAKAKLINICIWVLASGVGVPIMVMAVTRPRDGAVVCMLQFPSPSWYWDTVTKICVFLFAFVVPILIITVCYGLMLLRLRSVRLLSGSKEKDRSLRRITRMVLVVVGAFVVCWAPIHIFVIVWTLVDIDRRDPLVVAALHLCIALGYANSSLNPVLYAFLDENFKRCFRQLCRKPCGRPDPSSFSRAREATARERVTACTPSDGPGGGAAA

Mus musculus [6] = assay: Analgesic activity in iv dosed wild type B6 mouse assessed as basal tail-flick withdrawal latency; type: functional
In short: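 Tail-flick instrument nociception test in wild-type B6 mice. Basal latency measured first, then compound given iv (20, 18.4 or 25 mg/kg depending on compound). Latency read at 10, 20, 30, 40, 50 and 60 min after dosing, reported as test latency minus basal latency. AUC of the time-response curve calculated; ED50 by up-and-down method. n=6 per group.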

Mu-type opioid receptor [7] = biological target: T1, Mu-type opioid receptor; assay: Agonist activity at myc-tagged mu opioid receptor (unknown origin) expressed in AtT-20 cells assessed as induction of membrane potential hyperpolarization in presence of 1 uM naloxone; type: cell-based; details: AtT20
In short: (§1)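 Mouse pituitary AtT-20 cells (endogenous GIRK1/GIRK2) electroporated with myc-MOR plasmid or vehicle and seeded. After 24 h, serum-starved 3 h, then loaded with blue membrane potential dye for 0.5 h at 25 °C. Vehicle or compound added and potassium conductance read as fluorescence over about 175 s.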

Mus musculus [8] = assay: Analgesic activity in wild type B6 mouse assessed as basal tail-flick withdrawal latency at 18.4 mg/kg, iv injected with 10 mg/kg, sc naloxone 5 mins before compound dosing; type: functional, organism-based
In short: (§2)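 Wild-type B6 mice, n=6 per group. Basal tail-flick latency measured first. […] Latency read at 10, 20, 30, 40, 50 and 60 min after dosing. Test minus basal latency plotted against time and AUC calculated.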

Mu-type opioid receptor [9] = biological target: T1, Mu-type opioid receptor; assay: Agonist activity at myc-tagged mu opioid receptor (unknown origin) expressed in AtT-20 cells assessed as induction of membrane potential hyperpolarization; type: cell-based, AtT20; in short: as §1
Mus musculus [10] = assay: Analgesic activity in wild type B6 mouse assessed as basal tail-flick withdrawal latency at 25 mg/kg, iv injected with 10 mg/kg, sc naloxone 5 mins before compound dosing; type: functional, organism-based; in short: as §2
Mus musculus [11] = assay: Analgesic activity in wild type B6 mouse assessed as basal tail-flick withdrawal latency at 20 mg/kg, iv injected with 10 mg/kg, sc naloxone 5 mins before compound dosing; type: functional, organism-based; in short: as §2

Ki (Mu-type opioid receptor [1]): > 100000 nM
EC50 (Mu-type opioid receptor [2]): 370 nM
Structure (SMILES): Cc1cc(Cl)ccc1-n1nc(C)c2c1CC(C)(C)CC2=O

EC50 (Mu-type opioid receptor [2]): > 100000 nM
Structure (SMILES): Cc1n[nH]c2c1C(=O)CC(C)(C)C2

Structure (SMILES): CC1(C)CC(=O)c2c(C(F)(F)F)nn(-c3ccc(Cl)cc3Cl)c2C1
EC50 (Mu-type opioid receptor [2]): 1540 nM

EC50 (Mu-type opioid receptor [2]): 2890 nM
Structure (SMILES): Cc1nn(-c2cc(Cl)ccc2Cl)c2c1C(=O)CC(C)(C)C2

Ki (Mu-type opioid receptor [1]): 1300 nM
EC50 (Mu-type opioid receptor [2]): 370 nM
Structure (SMILES): CC1(C)CC(=O)c2c(C3CC3)nn(-c3ccc(Cl)cc3Cl)c2C1

EC50 (Mu-type opioid receptor [2]): > 100000 nM
Structure (SMILES): Cc1nn(-c2cccc(Cl)c2)c2c1C(=O)CC(C)(C)C2

EC50 (Mu-type opioid receptor [2]): 10300 nM
Structure (SMILES): Cc1nn(-c2ccc(F)cc2F)c2c1C(=O)CC(C)(C)C2

EC50 (Mu-type opioid receptor [2]): 8900 nM
Structure (SMILES): Cc1cccc(-n2nc(C)c3c2CC(C)(C)CC3=O)c1C

Structure (SMILES): Cc1nn(-c2ccc(Br)cc2Br)c2c1C(O)CC(C)(C)C2 (stereo not given)
Ki (Mu-type opioid receptor [1]): > 100000 nM
IC50 (Mu-type opioid receptor [3]): 3380 nM
EC50 (Mu-type opioid receptor [2]): 100 nM
IC50 [4]: 1100 nM
IC50 [5]: > 100000 nM

Structure (SMILES): Cc1nn(-c2ccc(Cl)cc2Br)c2c1C(=O)CC(C)(C)C2
Ki (Mu-type opioid receptor [1]): 610 nM
ED50 (Mus musculus [6]): 10.9 mg/kg
IC50 (Mu-type opioid receptor [3]): 3300 nM
EC50 (Mu-type opioid receptor [2]): 41 nM
IC50 [4]: 570 nM
Activity (Mu-type opioid receptor [7]): inactive
Activity (Mus musculus [8]): inactive
EC50 (Mu-type opioid receptor [9]): 100 nM
IC50 [5]: 3380 nM

EC50 (Mu-type opioid receptor [2]): 18400 nM
Structure (SMILES): COc1ccc(-n2nc(C)c3c2CC(C)(C)CC3=O)cc1

EC50 (Mu-type opioid receptor [2]): > 100000 nM
Structure (SMILES): Cc1nn(-c2ccccc2)c2c1C(=O)CC(C)(C)C2

EC50 (Mu-type opioid receptor [2]): 10000 nM
Structure (SMILES): COC(=O)c1ccc(-n2nc(C)c3c2CC(C)(C)CC3=O)cc1

Ki (Mu-type opioid receptor [1]): 3930 nM
EC50 (Mu-type opioid receptor [2]): 370 nM
Structure (SMILES): Cc1ccc(-n2nc(C)c3c2CC(C)(C)CC3=O)c(C)c1

EC50 (Mu-type opioid receptor [2]): 10000 nM
Structure (SMILES): Cc1ccc(C)c(-n2nc(C)c3c2CC(C)(C)CC3=O)c1

EC50 (Mu-type opioid receptor [2]): 30200 nM
Structure (SMILES): CCOC(=O)c1ccccc1-n1nc(C)c2c1CC(C)(C)CC2=O

IC50 (Mu-type opioid receptor [3]): 7890 nM
EC50 (Mu-type opioid receptor [2]): 150 nM
IC50 [4]: 2650 nM
IC50 [5]: 10000 nM
Structure (SMILES): Cc1nn(-c2ccc(Cl)cc2Cl)c2c1C(=O)CC(C)(C)C2

EC50 (Mu-type opioid receptor [2]): 13600 nM
Structure (SMILES): Cc1nn(-c2ccc(Cl)cc2Cl)c2c1C(=O)CCC2

Structure (SMILES): Cc1ccc(-n2nc(C)c3c2CC(C)(C)CC3=O)c(Br)c1
Ki (Mu-type opioid receptor [1]): 740 nM
ED50 (Mus musculus [6]): 26.6 mg/kg
IC50 (Mu-type opioid receptor [3]): 6000 nM
EC50 (Mu-type opioid receptor [2]): 41 nM
Activity (Mus musculus [10]): inactive
IC50 [4]: 370 nM
Activity (Mu-type opioid receptor [7]): inactive
EC50 (Mu-type opioid receptor [9]): 200 nM
IC50 [5]: > 100000 nM

EC50 (Mu-type opioid receptor [2]): 13600 nM
Structure (SMILES): Cc1nn(-c2ccc(Cl)cc2)c2c1C(=O)CC(C)(C)C2

Structure (SMILES): Cc1nn(-c2ccc(Br)cc2Br)c2c1C(=O)CC(C)(C)C2
Ki (Mu-type opioid receptor [1]): 470 nM
ED50 (Mus musculus [6]): 8.4 mg/kg
IC50 (Mu-type opioid receptor [3]): 730 nM
EC50 (Mu-type opioid receptor [2]): 41 nM
Activity (Mus musculus [11]): inactive
IC50 [4]: 410 nM
Activity (Mu-type opioid receptor [7]): inactive
EC50 (Mu-type opioid receptor [9]): 5490 nM
IC50 [5]: 1690 nM

EC50 (Mu-type opioid receptor [2]): 19000 nM
Structure (SMILES): CCc1ccccc1-n1nc(C)c2c1CC(C)(C)CC2=O

EC50 (Mu-type opioid receptor [2]): 1120 nM
Structure (SMILES): Cc1nn(-c2ccccc2Br)c2c1C(=O)CC(C)(C)C2

EC50 (Mu-type opioid receptor [2]): 4720 nM
Structure (SMILES): Cc1ccccc1-n1nc(C)c2c1CC(C)(C)CC2=O

EC50 (Mu-type opioid receptor [2]): 9910 nM
Structure (SMILES): Cc1nn(-c2ccc(Br)cc2)c2c1C(=O)CC(C)(C)C2

EC50 (Mu-type opioid receptor [2]): 2280 nM
Structure (SMILES): Cc1nn(-c2ccccc2Cl)c2c1C(=O)CC(C)(C)C2
